Assay outcomes: PubChem BioAssay, several laboratories
ERb SRC1 inh: ER-beta (human) coactivator binding inhibition. Q92731. TR-FRET ER-beta LBD / SRC1-Cy5 peptide binding; receptor agonist-loaded with 1 µM estradiol. inhibition, % at 25.6 µM. 86,000 tested, 1.3% active;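 active means compounds whose percent inhibition of the receptor-coactivator binding signal exceeds about 50% in the single-dose screen, limit read from the data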;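 further: 0% = receptor plus peptide wells without compound and 100% = peptide-only wells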
H69AR growth 86K: growth inhibitors of human H69AR lung tumor cells | H69AR lung tumor viability, ATP luminescence, 72 h; stronger effect = lower value | viability, % at 10 µM | 85,000 tested, 6% active | AID 598;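 active means viability at or below 40%; inactive means viability above 40%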;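 further: multidrug resistant small cell line overexpressing MRP-1 efflux transporter; 100% = mean luminescence of untreated control wells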
HUVEC prolif 384: inhibitors of human endothelial cell proliferation | HUVEC proliferation, CellTiter-Glo luminescence, 72 h; stronger effect = lower value | viability, % at 10 µM (by protocol) | 86,000 tested, 1.1% active | AID 648;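 active means viability at or below 30%; inactive means viability above 30%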;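 further: 100% = median luminescence of DMSO-only cell control wells on each plate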
ERa coact inh: blocks coactivator binding to human estrogen receptor alpha | P03372 | TR-FRET ER-alpha LBD / SRC-1 peptide, estradiol-bound | inhibition, % at 25.6 µM | 86,000 tested, 1.7% active | AID 629; in the data active means inhibition above about 50%;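 further: 0% = receptor plus peptide control and 100% = peptide only without receptor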
ERa coact pot: ER-alpha (human) coactivator binding potentiation | TR-FRET ERalpha-LBD/SRC-Cy5 coactivator binding, 2 h; 100 = basal binding, no effect | coactivator binding (% of control), % at 25.6 µM | 86,000 tested, 1.3% active | AID 639; in the data active means activity above about 200%;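 further: binding measured in presence of low estradiol as agonist stimulus; 0% = peptide alone without receptor and 100% = receptor with peptide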
Lung fibro prol: blocks proliferation of human lung fibroblasts; LL 47 human lung fibroblast viability, ATP luminescence; stronger effect = lower value; viability, % at 10 µM; 85,000 tested, 1.1% active; AID 719;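 active means viability at or below 50% in the single dose screen; inactive means viability above 50%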;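 further: compound exposure lasted 72 h before the ATP readout; 100% = median luminescence of untreated cell-only wells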
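Times – overnight cell rest, 72 h compound treatment at 37 °C · Test system – human lung fibroblast line LL 47, low passage · Amount – 1,150 cells in each well · Controls – cell-only wells, no compound · Doses – 0.1% DMSO in all compound wells · Measured by – CellTiter-Glo luminescence · Buffer or medium – IMEM plus 15% FBS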
An asterisk follows results filed as active; [ ] = remark or other dose. In the library only some 9.2% were active in any assay of this set; here they are far more common.

`CCN(CC)CCCNC(=O)c1cc2c(-c3ccc(Cl)cc3)nn(C)c2s1` gave ERb SRC1 inh 4, H69AR growth 86K 1.8*, HUVEC prolif 384 2.4*, ERa coact inh -7, ERa coact pot 175 and Lung fibro prol 19*.
Cc1ccc(C2(C(F)(F)F)N=C3Sc4cc(C)ccc4N3C(=O)N2)cc1 (configuration not stated) was read as ERb SRC1 inh -6, H69AR growth 86K 78, HUVEC prolif 384 82, ERa coact inh -4, ERa coact pot 116 and Lung fibro prol 77.
For Oc1ccc(Nc2nc(NCC3CCCO3)c3ccccc3n2)cc1 (configuration not stated) the results were ERb SRC1 inh 1, H69AR growth 86K 37*, HUVEC prolif 384 35, ERa coact inh 14, ERa coact pot 87 and Lung fibro prol 86.
Cc1ccccc1-c1nc(-c2ccc(NC(=O)c3ccc4c(c3)OCO4)cc2)no1 was read as ERb SRC1 inh 32, H69AR growth 86K 28*, HUVEC prolif 384 39, ERa coact inh 47, ERa coact pot 66 and Lung fibro prol 20*.
Cc1ccc(C(C)C)c(OCC(=O)Nc2ccccc2N2CCN(C)CC2)c1 was read as ERb SRC1 inh -3, H69AR growth 86K 35*, HUVEC prolif 384 76, ERa coact inh -9, ERa coact pot 103 and Lung fibro prol 93.
For CCN1C(=O)CC(C(=O)O)SC1=Nc1ccc(OC)cc1 (configuration not stated) the results were ERb SRC1 inh -13, H69AR growth 86K 100, HUVEC prolif 384 102, ERa coact inh 0, ERa coact pot 120 and Lung fibro prol 104.
Cc1nn(Cc2ccccc2Cl)c2sc(C(=O)NCc3ccc4c(c3)OCO4)cc12 was read as ERb SRC1 inh -1, H69AR growth 86K 48, HUVEC prolif 384 85, ERa coact inh 5, ERa coact pot 99 and Lung fibro prol 94.
O=S(=O)(c1ccc(Oc2ccccc2)cc1)N1CCOCC1 was read as ERb SRC1 inh -5, H69AR growth 86K 92, HUVEC prolif 384 113, ERa coact inh -8, ERa coact pot 114 and Lung fibro prol 90.
Screening COC(=O)C(CCCCNC(=O)OCc1ccccc1)NC(=O)CN (configuration not stated) returned ERb SRC1 inh -11, H69AR growth 86K 90, HUVEC prolif 384 96, ERa coact inh 91*[fluorescence artefact?], ERa coact pot 114 and Lung fibro prol 103.
For CCCCC12CN3CC(C)(CN(C1)C31C(=O)N(C)c3ccc(C)cc31)C2=O (configuration not stated) the results were ERb SRC1 inh 3, H69AR growth 86K 87, HUVEC prolif 384 92, ERa coact inh 6 and ERa coact pot 102.
COc1ccc(-c2nn(-c3ccccc3)cc2C(=O)O)cc1OC was read as ERb SRC1 inh -8, H69AR growth 86K 96, HUVEC prolif 384 104, ERa coact inh 1, ERa coact pot 103 and Lung fibro prol 108.
`N#Cc1c(NC(=O)c2cccnc2)sc2c1CCC2` gave ERb SRC1 inh 32, H69AR growth 86K 21*, HUVEC prolif 384 54, ERa coact inh 27, ERa coact pot 50 and Lung fibro prol 75.
`CCc1ccc(-c2nc(CN3CCCC(C(=O)NCCc4ccc(OC)c(OC)c4)C3)c(C)o2)cc1` (configuration not stated) gave ERb SRC1 inh -4, H69AR growth 86K 37*, HUVEC prolif 384 60, ERa coact inh -2, ERa coact pot 101 and Lung fibro prol 78.
For O=S(=O)(c1ccc(Br)cc1)N1CCN(c2ccc3nnc(-c4ccccc4)n3n2)CC1 the results were ERb SRC1 inh 8, H69AR growth 86K 30*, HUVEC prolif 384 82, ERa coact inh 14, ERa coact pot 146 and Lung fibro prol 101.
Screening Cc1nn(-c2ccccc2)c2sc(C(=O)C(C#N)c3ccccn3)cc12 (configuration not stated) returned ERb SRC1 inh 93*[fluorescence artefact?], H69AR growth 86K 90, HUVEC prolif 384 107, ERa coact inh 79*[fluorescence artefact?], ERa coact pot 23 and Lung fibro prol 100.
Screening CCOC(=O)N1CCN(CC(=O)Nc2ccc(C)c(Br)c2)CC1 returned ERb SRC1 inh 8, H69AR growth 86K 91, HUVEC prolif 384 95, ERa coact inh -4, ERa coact pot 105 and Lung fibro prol 101.
CCOc1c(C(N)=O)c(-c2ccccc2)c2c(=O)[nH]c3ccccc3n12 was read as ERb SRC1 inh 61*, H69AR growth 86K 103, HUVEC prolif 384 90, ERa coact inh 82*[fluorescence artefact?], ERa coact pot 54 and Lung fibro prol 103.
For O=C(CN(CCc1ccccc1)C(=O)CNS(=O)(=O)c1ccc(F)cc1)NCC1CCCO1 (configuration not stated) the results were ERb SRC1 inh -10, H69AR growth 86K 94, HUVEC prolif 384 96, ERa coact inh -2, ERa coact pot 110 and Lung fibro prol 96.
Screening O=C(Nc1ccc2nn(-c3ccccc3)nc2c1)c1ccco1 returned ERb SRC1 inh 5, H69AR growth 86K 89, HUVEC prolif 384 91, ERa coact inh 15, ERa coact pot 142 and Lung fibro prol 90.
CCOC(=O)N1CCN(C(=O)c2ccc(NS(C)(=O)=O)cc2)CC1 was read as ERb SRC1 inh 1, H69AR growth 86K 97, HUVEC prolif 384 98, ERa coact inh -12, ERa coact pot 123 and Lung fibro prol 104.
For CCOC(=O)N1CCN(C(=O)c2ccc(C)c(S(=O)(=O)Nc3cccc(C)c3C)c2)CC1 the results were ERb SRC1 inh -1, H69AR growth 86K 40*, HUVEC prolif 384 85, ERa coact inh -4, ERa coact pot 87 and Lung fibro prol 82.
